Source: PubChem BioAssay AID493236 (Broad Institute, 2011)
Results filed as inconclusive are left out. Values without a mark were called inactive.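 The calls were made as follows: active = luminescence cut by more than half of the full-inhibition control window in a dose series; inconclusive = no clear call, values can overlap the other calls; inactive = signal rising instead of falling, or the rest.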

Each compound was assayed on proteasome chymotrypsin-like activity (human) (assay: proteasome chymotrypsin-like activity inhibitors, dose response, counter-screen for HIF pathway activator project, cell-based, U2OS, luminescence, dry powder, set 4 (AID 493236)). Details: U2OS cells, Proteasome-Glo chymotrypsin luminescence; series mostly up to 38 µM; activity change, negative = inhibition: at the top concentration.
In short: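 System: U2OS cells. Input: 2,500 U2OS cells per well. Compound dosing: 8-point threefold dilution series, source stock top 16.5 mM. Timing: 24 h plating, 4 h compound, 2 h reagent. Technique: Proteasome-Glo luminescence. Evaluation: percent activity relative to MG132 and DMSO. Controls: MG132 (1 µM) and DMSO. Repeats: each compound tested in duplicate.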

SMILES	activity change, negative = inhibition
COc1ccc(CNc2nc(-c3ccccn3)nnc2-c2ccccc2)cc1	-0.602%
C[C@H](Nc1nc(-c2ccccn2)nnc1-c1ccccc1)C1CCCCC1	2.06%
Cc1ccc(CNC(=O)c2cc(-c3ccccc3)on2)cc1	2.56%
OCCCNc1nc(-c2ccccn2)nnc1-c1ccccc1	-1.6%
COc1ccccc1N1CCN(Cc2ccc(O)c3ncccc23)CC1	-1.65%
Clc1cccc(CNc2nc(-c3ccccn3)nnc2-c2ccccc2)c1	-1.26%
O=C(Nc1ncc(-c2ccccc2)o1)c1cc(-c2ccccc2)on1	1.92%
O=C(NCCCn1ccnc1)c1cc(-c2ccccc2)on1	-8.48%
c1ccc(-c2nnc(-c3ccccn3)nc2Nc2cnc3ccccc3n2)cc1	-6.01%
O=C(NCCN1CCOCC1)c1cc(-c2ccccc2)on1	-6.96%
O=C(Nc1ccc2ccccc2n1)c1cc(-c2ccccc2)on1	-3.31%
O=C(c1cc(-c2ccccc2)on1)N1CCC(N2CCOCC2)CC1	3.6%
c1ccc(-c2nnc(-c3ccccn3)nc2NCC2CCOCC2)cc1	-4.29%
c1ccc(-c2nnc(-c3ccccn3)nc2NCCN2CCOCC2)cc1	-6.63%
c1ccc(-c2nnc(-c3ccccn3)nc2NCC2CCCCC2)cc1	-0.951%
O=C(NCCCCO)c1cc(-c2ccccc2)on1	-7.19%
Oc1ccc(CN2CCC(Cc3ccccc3)CC2)c2cccnc12	-2.75%
c1ccc(-c2cccc(CNc3nc(-c4ccccn4)nnc3-c3ccccc3)c2)cc1	10.3%
Cc1ccccc1CNc1nc(-c2ccccn2)nnc1-c1ccccc1	2.35%
Cc1ccc(Nc2nc(-c3ccccn3)nnc2-c2ccccc2)cn1	-0.351%
